From ChEMBL document CHEMBL1938298, “Synthesis and characterization of [¹²⁵I]2-iodo N-[(S)-{(S)-1-methylpiperidin-2-yl}(phenyl)methyl]3-trifluoromethyl-benzamide as novel imaging probe for glycine transporter 1” (Bioorg Med Chem, 2011)
The source made the active and inactive calls. The calls are words filed in the database; no cut-off is given here.

Assays:
Blood = assay: Drug uptake in ddY mouse blood at 11.1 kBq, iv after 180 min by gamma counting; assay type: ADME, organism-based; conditions: in vivo, 3 h
Outline: (§1)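 Male ddY mice (6 weeks, 30–35 g) received about 11.1 kBq [125I]tracer in 0.1 mL i.v. via tail vein. Killed at set times, organs dissected and weighed, radioactivity gamma counted. Reported as % injected dose/g tissue, mean ± SD, n = 5–6.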

Liver = assay: Drug uptake in ddY mouse liver at 11.1 kBq, iv after 15 min by gamma counting; assay type: ADME, organism-based; conditions: in vivo
Outline: (§2)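 Male ddY mice (6 weeks, 30–35 g) were given about 11.1 kBq of [125I]tracer in 0.1 mL i.v. via the tail vein. At each time point the animals were killed and organs dissected, weighed and gamma-counted. Uptake is expressed as % injected dose per gram of tissue, mean ± SD, n = 5–6.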

Lung = assay: Drug uptake in ddY mouse lung at 11.1 kBq, iv after 60 min by gamma counting; assay type: ADME, organism-based; conditions: in vivo, 1 h; outline: as §2
Mus musculus [1] = assay: In vivo binding affinity to GlyT1 in ddY mouse brain medullary region at 33.3 kBq, iv after 60 mins in presence of nonradioactive compound 2 mg/kg, iv administered 15 mins prior to compound administration relative to control; assay type: functional, Medulla of organ
Mus musculus [2] = assay: In vivo binding affinity to GlyT1 in ddY mouse brain medullary region at 33.3 kBq, iv after 60 mins in presence of N-Me-SSR504734 2 mg/kg, iv administered 15 mins prior to compound administration relative to control; assay type: functional, Medulla of organ
Nucleic Acid = assay: Ratio of drug level in brain to blood in ddY mouse at 11.1 kBq, iv after 180 min by gamma counting; assay type: ADME, organism-based; conditions: 3 h
[3] = Metabolic stability in ddY mouse brain assessed as compound remaining at 185 kBq after 30 mins by radio-TLC; assay type: ADME, tissue-based; conditions: read-out: Stability
Stomach = assay: Drug uptake in ddY mouse stomach at 11.1 kBq, iv after 5 min by gamma counting; assay type: ADME, organism-based; conditions: in vivo; outline: as §2
Pancreas = assay: Drug uptake in ddY mouse pancreas at 11.1 kBq, iv after 60 min by gamma counting; assay type: ADME, organism-based; conditions: in vivo, 1 h; outline: as §2
Brain [4] = assay: Drug uptake in ddY mouse brain at 11.1 kBq, iv after 0.5 min by gamma counting; assay type: ADME, organism-based; conditions: in vivo; outline: as §1
Brain [5] = assay: Drug uptake in ddY mouse brain at 11.1 kBq, iv after 15 min by gamma counting; assay type: ADME, organism-based; conditions: in vivo; outline: as §1
Brain [6] = assay: Drug uptake in ddY mouse brain at 11.1 kBq, iv after 180 min by gamma counting; assay type: ADME, organism-based; conditions: in vivo, 3 h; outline: as §1
[7] = molecular target: T1, Sodium- and chloride-dependent glycine transporter 1 (Rattus norvegicus, UniProt P28572); assay: Binding affinity to GlyT1 in rat cortical brain homogenate after 60 mins by gamma counting; assay type: tissue-based
T1 sequence (P28572 whole entry): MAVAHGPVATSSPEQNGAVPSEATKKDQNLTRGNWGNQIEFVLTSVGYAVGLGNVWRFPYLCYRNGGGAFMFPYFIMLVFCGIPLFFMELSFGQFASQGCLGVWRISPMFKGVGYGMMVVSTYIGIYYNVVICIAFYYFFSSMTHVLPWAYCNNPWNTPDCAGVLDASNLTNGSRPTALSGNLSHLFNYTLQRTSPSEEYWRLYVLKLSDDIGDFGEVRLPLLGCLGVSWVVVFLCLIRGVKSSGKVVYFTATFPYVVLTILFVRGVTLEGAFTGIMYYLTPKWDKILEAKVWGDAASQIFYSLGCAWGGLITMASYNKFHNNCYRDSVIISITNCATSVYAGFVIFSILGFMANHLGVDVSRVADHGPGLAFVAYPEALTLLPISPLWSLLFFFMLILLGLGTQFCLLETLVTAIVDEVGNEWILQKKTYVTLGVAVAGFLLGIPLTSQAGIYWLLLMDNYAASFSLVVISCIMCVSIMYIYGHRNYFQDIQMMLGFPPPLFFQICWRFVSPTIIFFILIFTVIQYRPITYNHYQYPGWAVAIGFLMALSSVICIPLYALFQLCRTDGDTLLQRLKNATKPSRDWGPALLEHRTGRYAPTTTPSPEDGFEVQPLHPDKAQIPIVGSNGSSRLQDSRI
Outline: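 Saturation binding on washed rat cortical membranes (25 µg protein) with [125I]tracer 0.1–20 nM in TB1 buffer (120 mM NaCl, 2 mM KCl, 1 mM CaCl2, 1 mM MgCl2, 10 mM HEPES, pH 7.5), 60 min at room temperature. Nonspecific binding defined with 10 µM unlabeled ligand. GF/B filtration with ice-cold buffer washes, gamma counting; Kd and Bmax from saturation analysis.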

Mus musculus [8] = assay: In vivo binding affinity to GlyT1 in ddY mouse brain striatum at 33.3 kBq, iv after 30 mins in presence of nonradioactive compound 2 mg/kg, iv administered 15 mins prior to compound administration relative to control; assay type: functional, organism-based; set-up: dose 2 mg/kg; conditions: tested as the 125I-labelled form
[9] = molecular target: T2, Sodium- and chloride-dependent glycine transporter 1 (Rattus norvegicus) (UniProt P28572); assay: Binding affinity to GlyT1 in rat brain striatum at 0.03 to 0.04 nM preincubated for 20 mins in binding buffer before compound addition measured after 30 mins by autoradiography in presence of 0.01 mM GlyT2 inhibitor ORG25543 relative to control; assay type: tissue-based; conditions: tested as the 125I-labelled form
T2 sequence (whole entry): T1 sequence (P28572 whole entry)

Mus musculus [10] = assay: In vivo binding affinity to GlyT1 in ddY mouse brain thalamus at 33.3 kBq, iv after 30 mins in presence of SSR504734 2 mg/kg, iv administered 15 mins prior to compound administration relative to control; assay type: functional, organism-based; set-up: dose 2 mg/kg; conditions: tested as the 125I-labelled form
Mus musculus [11] = assay: In vivo binding affinity to GlyT1 in ddY mouse brain medullary region at 33.3 kBq, iv after 30 mins in presence of SSR504734 2 mg/kg, iv administered 15 mins prior to compound administration relative to control; assay type: functional, organism-based; set-up: dose 2 mg/kg; conditions: Medulla of organ, tested as the 125I-labelled form
Mus musculus [12] = assay: In vivo binding affinity to GlyT1 in ddY mouse brain striatum at 200 kBq, iv after 60 mins by autoradiography relative to control; assay type: functional, organism-based; conditions: tested as the 125I-labelled form
[13] = molecular target: T2, Sodium- and chloride-dependent glycine transporter 1 (Rattus norvegicus); assay: Binding affinity to GlyT1 in rat brain medullary region at 0.03 to 0.04 nM preincubated for 20 mins in binding buffer before compound addition measured after 30 mins by autoradiography in presence of 0.01 mM NMDA receptor glycine site antagonist L-701,324 relative to control; assay type: tissue-based; conditions: tested as the 125I-labelled form
Outline: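 Rat brain sagittal sections (20 µm) preincubated 20 min at 25 °C in Tris-HCl buffer pH 7.5 (NaCl, KCl, MgCl2, CaCl2), then 30 min at 25 °C with [125I] tracer (100 kBq, 0.03–0.04 nM) plus competitor (10 µM; glycine 1 or 10 mM). Cold washes, imaging plate 3 days, ROI PSL minus background per mm². % control from ≥triplicate slices, three rats.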

[14] = molecular target: T2, Sodium- and chloride-dependent glycine transporter 1 (Rattus norvegicus); assay: Binding affinity to GlyT1 in rat brain cerebellar gray matter at 0.03 to 0.04 nM preincubated for 20 mins in binding buffer before compound addition measured after 30 mins by autoradiography relative to control; assay type: tissue-based; conditions: tested as the 125I-labelled form

Which Drug uptake (Blood) does the source give for `CN1CCCC[C@H]1[C@@H](NC(=O)c1cccc(C(F)(F)F)c1[125I])c1ccccc1` here?
Its Drug uptake is 0.85 % ID/g.

What about the Drug uptake (Liver) of the same compound?
The Drug uptake was 11.51 % ID/g.

What about the Drug uptake (Lung) of the same compound?
Its Drug uptake is 12.09 % ID/g.

And the Activity (Mus musculus [1])?
The Activity was 52%.

What about the Activity (Mus musculus [2]) of the same compound?
Its Activity is 47%.

What about the Ratio (Nucleic Acid) of the same compound?
Its Ratio is 0.85.

And the remaining at 0.5 h [3]?
Its remaining at 0.5 h is 90%.

What about the Drug uptake (Stomach) of the same compound?
Its Drug uptake is 3.3 % ID/g.

What about the Drug uptake (Pancreas) of the same compound?
Its Drug uptake is 9.51 % ID/g.

What about the Drug uptake (Brain [4]) of the same compound?
Its Drug uptake is 0.51 % ID/g.

And the Drug uptake (Brain [5])?
The Drug uptake was 1.68 % ID/g.

What about the Drug uptake (Brain [6]) of the same compound?
The Drug uptake was 0.73 % ID/g.

And the Kd [7]?
Its Kd is 1.58 nM.

With `CN1CCCC[C@H]1[C@@H](NC(=O)c1cccc(C(F)(F)F)c1I)c1ccccc1` as the compound, how does the Activity (Mus musculus [8]) read?
Its Activity is “Active”.

What about the Activity [9] of the same compound?
Its Activity is 104%.

What about the Activity (Mus musculus [10]) of the same compound?
The Activity was “inactive”.

What about the Activity (Mus musculus [11]) of the same compound?
Its Activity is “inactive”.

And the Activity (Mus musculus [12])?
The Activity was “inactive”.

And the Activity [13]?
Its Activity is 104%.

What about the Activity [14] of the same compound?
Its Activity is “inactive”.
